# Experiments:
# [1] = molecular target: Phospholipase A2, major isoenzyme (Sus scrofa, UniProt P00592); assay: Inhibition of pig pancreatic PLA2 by fluorometric assay
# Method in brief: (§1)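 Fluorimetric PLA2 assay after Radvanyi et al. Enzymes were secretory human recombinant group II PLA2 and secretory porcine pancreatic group I PLA2. Concentration of the fluorescent substrate determined by UV spectrometry in a quartz cell. Values reported as IC50.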
# [2] = molecular target: T1, Phospholipase A2, membrane associated (Homo sapiens, UniProt P14555); assay: Inhibition of human recombinant PLA2 by fluorometric assay; method in brief: as §1
# T1 sequence (P14555 whole entry): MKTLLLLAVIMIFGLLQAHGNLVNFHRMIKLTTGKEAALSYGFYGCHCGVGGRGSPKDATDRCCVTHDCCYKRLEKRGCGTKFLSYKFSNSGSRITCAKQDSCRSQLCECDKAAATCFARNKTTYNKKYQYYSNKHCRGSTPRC
# [3] = Lipophilicity, log P of the compound; format: physicochemical; settings: octanol/water
# Method in brief: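 logP of the free base calculated with Rekker's hydrophobic fragmental constants method.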
# [4] = tested on: Rattus norvegicus; assay: Inhibition of carrageenan-induced hind paw edema in rat assessed as decrease in paw volume at 10 mg/kg; format: functional; design: scale not given: the % may be the effect or the level left
# Method in brief: (§2)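 Rats. Compound given ip or orally 1 h before carrageenan injection into the hind leg; doses 5, 10 and 20 mg/kg. Indomethacin used as positive control. Edema volume measured at 0, 3 and 5 h after carrageenan.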
# [5] = tested on: Mus musculus; assay: Antiinflammatory activity against croton oil-induced ear edema in mouse at 1 mg/ear; format: functional
# Method in brief: (§3)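 Mice, anaesthetized. Test compound applied locally to inner surface of ear (or given per os); 1 h later croton oil applied to the ear to induce edema. 5 h after croton oil, edematous tissue punched out with a gimlet and compared with tissue from a control site to calculate percent inhibition. Results reported as mean of the animals tested, with number of experiments.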
# [6] = tested on: Rattus norvegicus; assay: Inhibition of carrageenan-induced hind paw edema in rat assessed as decrease in paw volume at 10 mg/kg, po after 5 hrs; format: functional; design: scale not given: the % may be the effect or the level left; method in brief: as §2
# [7] = tested on: Mus musculus; assay: Antiinflammatory activity against croton oil-induced ear edema in mouse at 0.5 mg/ear; format: functional; method in brief: as §3
# Phospholipase A2, major isoenzyme, sequence (P00592 whole entry): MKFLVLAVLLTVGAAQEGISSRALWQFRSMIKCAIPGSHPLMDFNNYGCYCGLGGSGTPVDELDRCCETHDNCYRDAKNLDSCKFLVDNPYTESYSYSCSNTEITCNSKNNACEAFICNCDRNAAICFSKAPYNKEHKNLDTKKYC
SMILES,IC50 [1],IC50 [2],logP ([3]; read-out: LogP),Activity [4],Activity [5],logP [3],Activity [6],Activity [7]
CCCCCCCCCCCCCCN1CCN(c2ccc(Cc3nc(=O)o[nH]3)cc2)CC1,> 100 µM,4.5 µM,5.95,–,–,–,–,–
CCCCCCCCCCCCCCN1CCN(Cc2ccc(Cc3noc(=O)[nH]3)cc2)CC1,> 100 µM,> 10 µM,5.59,79%,51.45%,–,–,–
CCCCCCCCCCCCCCCCN1CCN(Cc2ccc(Cc3noc(=O)[nH]3)cc2)CC1,> 100 µM,10 µM,6.63,–,–,–,–,–
CCCCCCCCCCCCCCN1CCN(C(=O)c2ccc(CCCc3noc(=O)[nH]3)cc2)CC1,> 100 µM,5.3 µM,6.81,–,–,–,–,–
CCCCCCCCCCCCCCCCCCN1CCN(C(=O)c2ccc(Cc3noc(=O)[nH]3)cc2)CC1,> 100 µM,0.8 µM,7.86,–,–,–,–,–
CCCCCCCCCCCCCCCCN1CCN(Cc2ccc(-c3noc(=O)[nH]3)cc2)CC1,> 100 µM,> 100 µM,6.34,–,–,–,–,–
CCCCCCCCCCCCCCN1CCN(C(=O)c2ccc(-c3nc(=O)o[nH]3)cc2)CC1,> 100 µM,> 100 µM,5.48,–,–,–,–,–
CCCCCCCCCCCCCCCCCCCCCCN1CCN(C(=O)c2ccc(Cc3noc(=O)[nH]3)cc2)CC1,> 100 µM,0.1 µM,–,–,–,9.932,–,–
CCCCCCCCCCCCCCCCCCN1CCN(Cc2ccc(-c3noc(=O)[nH]3)cc2)CC1,> 100 µM,5.08 µM,7.37,–,–,–,–,–
CCCCCCCCCCCCCCN1CCN(Cc2ccc(-c3nc(=O)o[nH]3)cc2)CC1,> 100 µM,> 100 µM,5.3,–,–,–,–,–
CCCCCCCCCCCCCCN1CCN(C(=O)c2ccc(Cc3noc(=O)[nH]3)cc2)CC1,> 100 µM,9 µM,5.78,–,47.83%,–,65%,–
CCCCCCCCCCCCCCCCCCCCN1CCN(C(=O)c2ccc(Cc3noc(=O)[nH]3)cc2)CC1,> 100 µM,0.1 µM,8.89,–,–,–,–,–
CCCCCCCCCCCCCCCCN1CCN(c2ccc(Cc3noc(=O)[nH]3)cc2)CC1,> 100 µM,3.5 µM,6.98,–,–,–,–,–
COc1ccc2c(c1)c(CC(=O)O)c(C)n2C(=O)c1ccc(Cl)cc1 [INDOMETHACIN],–,–,–,73%,–,–,16%,43.11%
CCCCCCCCCCCCCCN1CCN(C(=O)c2ccc(CCc3nc(=O)o[nH]3)cc2)CC1,> 100 µM,18.7 µM,6.3,–,–,–,–,–
CCCCCCCCCCCCCCOc1ccc(Cc2noc(=O)[nH]2)cc1,> 100 µM,–,–,–,–,–,–,–
CCCCCCCCCCCCCCCCCCN1CCN(Cc2ccc(Cc3nc(=O)o[nH]3)cc2)CC1,> 100 µM,2.2 µM,7.67,–,–,–,–,–
CCCCCCCCCCCCCCCCCCN1CCN(c2ccc(Cc3noc(=O)[nH]3)cc2)CC1,> 100 µM,–,8.02,–,–,–,–,–
CCCCCCCCCCCCCCCCN1CCN(C(=O)c2ccc(-c3nc(=O)o[nH]3)cc2)CC1,> 100 µM,> 100 µM,6.53,–,–,–,–,–
CCCCCCCCCCCCCCCCN1CCN(C(=O)c2ccc(Cc3nc(=O)o[nH]3)cc2)CC1,> 100 µM,4 µM,6.81,–,–,–,–,–
CCCCCCCCCCCCCCCCCCN1CCN(C(=O)c2ccc(-c3noc(=O)[nH]3)cc2)CC1,> 100 µM,1.1 µM,7.56,–,–,–,–,–

# Reference: ChEMBL document CHEMBL1141576, “Design of new potent and selective secretory phospholipase A2 inhibitors. Part 5: synthesis and biological activity of 1-alkyl-4-[4,5-dihydro-1,2,4-[4H]-oxadiazol-5-one-3-ylmethylbenz-4'-yl(oyl)] piperazines” (Bioorg Med Chem, 2008)
